The subject of series [1] is caspase 3/7 activation in U87 cells. The series is described as follows: Caspase-Glo 3/7 assay in U87 cells. Type of series: cell-based, human. The following applies: doxorubicin 2 μM. Put shortly: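 U87 human glioblastoma cells were grown in DMEM with 10% FBS at 37 °C and 5% CO2, then seeded and cultured for 48 h before treatment. Doxorubicin 2 μM served as the apoptosis control, and signals were followed over time up to 48 h. For Caspase-Glo 3/7, plate and reagent were equilibrated to room temperature, then reagent was added to the wells. After 15 min at room temperature, luminescence was read.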

Series [2] deals with U87 human glioblastoma cell line. Put plainly: PrestoBlue viability test on U87 cells with or without HNE. Type of series: cell-based. As to conditions: 48 h. Put shortly: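 U87 cells were seeded and cultured for 48 h, then switched to serum-free DMEM. Test compound (0–400 μM) and HNE 0.68 μM were added; where used, eglin C 10 μM was added before HNE. After 1 h, 10% serum was added and incubation continued for 24, 48 or 72 h. PrestoBlue reagent (1/10 volume) was added for 30 min at 37 °C, and fluorescence was read at ex 560/em 590 nm.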

A further series relates to U87 cells. The series is described as follows: RealTime-Glo Annexin V Apoptosis and Necrosis Assay in U87 cells. The class given is cell-based, human. The following applies: doxorubicin 2 μM. Put shortly:
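U87 cells were kept in DMEM with 10% FBS at 37 °C and 5% CO2, seeded for 48 h, then exposed to doxorubicin 2 μM as the apoptosis control and followed up to 48 h. RealTime-Glo detection reagent was added to the live-cell medium. Annexin V binding was read by luminescence. Necrosis was read as fluorescence of a cell-impermeant DNA dye (ex 485/em 530 nm) after 60 min at 37 °C.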

The results in this text go back to PMC9289877 (Journal of Medicinal Chemistry, 2022).

*1 amine or outer side, *2 acyl side, *3 side chain or, on linkers, in order; H or OH if unused. Where a SMILES comes first, the peptide text is derived from it. The star is where a group is joined. X4 = CC(ON(C(C)(C)C)C(C)(C)C)c1ccc(O*)cc1; Suc = O=C(CCC(=O)[*:2])[*:1]

On to `COc1cccc2c1C(=O)c1c(O)c3c(c(O)c1C2=O)C[C@@](O)(C(=O)CO)C[C@@H]3O[C@H]1C[C@H](N)[C@H](O)[C@H](C)O1` [doxorubicin], for which the “caspase activity (positive control)” value in series [1] was “increases between 24 and 48 h”. Also, the “U87 population still viable” value in series [2] (doxorubicin 2 μM) came out at 50%. The “DNA+ labeling (positive control)” value in the series with U87 cells was “increases regularly until 48 h”. In addition, in the series with U87 cells (timing similar to caspase (24 to 48 h)), the “annexin V labeling (positive control)” value is given as “highly AV+”.
On to `CC(NC(=O)CCC(=O)O)C(=O)NC(C)C(=O)N1CCCC1C(=O)NC(C(=O)Oc1ccc(C(C)ON(C(C)(C)C)C(C)(C)C)cc1)C(C)C` (stereo not drawn) [suc-AAPV-phenol-DBNO, Acid 4-((1-((1-(2-((1-(4-(1-((di-tert-butylamino)oxy)ethyl)phenoxy)-3-methyl-1-oxobutan-2-yl)carbamoyl)pyrrolidin-1-yl)-1-oxopropan-2-yl)amino)-1-oxopropan-2-yl)amino)-4-oxobutanoic Acid] (Suc-AAPV-X4; configuration not given here), for which, in series [2] (U87 cells, prodrug 0–400 μM, HNE 0.68 μM), the “effect on viability in the presence of HNE” value was “does not have any measurable effect”.

B1: eglin C: a potent HNE inhibitor (CIBA-GEIGY) (protein, UniProt P01051 1-70, looked up)
Eglin C: TEFGSELKSFPEVVGKTVDQAREYFTLHYPQYDVYFLPEGSPVTLDLRYNRVRVFYNPGTNVVNHVPHVG
In the case of B1, in series [2] (eglin C 10 μM added just before HNE 0.68 μM, four prodrugs), the “rescue of U87 cells from prodrug + HNE cytotoxicity by elastase inhibitor” value was “rescues the cells”.
